Measurements: ChEMBL document CHEMBL1212928, “Synthesis and resolution of cis-(+/-)-methyl (1R,2S/1S,2R)-2-[(4-hydroxy-4-phenylpiperidin-1-yl)methyl]-1-(4-methylphenyl)cyclopropanecarboxylate [(+/-)-PPCC)]: new sigma receptor ligands with neuroprotective effect” (J Med Chem, 2010)
Active and inactive are the calls of the source. The calls are words filed in the database; no cut-off is given here.

Experiments:
[1] = (§1) Displacement of [3H]-DTG from sigma2 opioid receptor by liquid scintillation counting; set-up: species or system Cavia porcellus
[2] = system: Astrocyte; test: Neuroprotective activity against glutamate-induced GSH depletion in rat astrocytes assessed as GSH level at 25 uM measured per gram of protein by spectrofluorimetry (RVb = 9.08 +/- 0.9 […]); format: functional
[3] = system: Astrocyte; test: Neuroprotective activity against glutamate-induced ROS production in albino rat astrocytes assessed as dichlorofluresceine produced per gram of protein per 30 mins at 25 uM by spectrofluorimetry (RVb = 4.45 +/- 0.51 nmol); format: functional
[4] = target: Sigma non-opioid intracellular receptor 1 (Cavia porcellus, UniProt Q60492); test: Displacement of [3H](+)-pentazocine from guinea pig sigma1 opioid receptor by liquid scintillation counting
[5] = Neuroprotective activity against glutamate-induced transglutaminase-2 expression albino rat astrocytes assessed as reduction in transglutaminase level at 25 uM by immunoblotting; format: functional, cell-based; settings: Astrocyte
In short: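 Primary rat neocortical astroglial cultures at 14 DIV, about 90-95% GFAP-positive. Exposed for 24 h to ligand at 25 μM, with or without glutamate at 500 μM. TG2 expression was measured by immunoblot with densitometry and compared against control and glutamate-alone cultures.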

[6] = species on record: Cavia porcellus; test: as §1
[7] = system: Rattus norvegicus; test: Analgesic activity in Sprague-Dawley rat assessed as reduction in (-)-U50,488H-induced tail flick latency at 1 mg/kg, sc pretreated 30 mins prior to (-)-U50,488H challenge; format: functional, organism-based; set-up: dose 1 mg/kg
In short: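 Rat tail-flick test. Ligand given systemically at 1 mg/kg sc as a pretreatment before a KOP agonist. Tail-flick latency was followed over the observation period, with basal latency also recorded.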

Sequence of Sigma non-opioid intracellular receptor 1 (Q60492 whole entry): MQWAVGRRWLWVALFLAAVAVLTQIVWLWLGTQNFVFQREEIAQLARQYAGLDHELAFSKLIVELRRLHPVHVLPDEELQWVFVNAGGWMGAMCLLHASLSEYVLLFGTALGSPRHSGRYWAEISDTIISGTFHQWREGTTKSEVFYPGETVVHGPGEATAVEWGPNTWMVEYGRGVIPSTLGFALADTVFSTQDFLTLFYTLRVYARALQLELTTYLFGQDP

COC(=O)[C@]1(c2ccc(C)cc2)C[C@@H]1CN1CCC(O)(c2ccccc2)CC1
Ki [1]: 50.2 nM | Activity [2]: 13.44 nmol | Activity [3]: 3.05 nmol | Ki [4]: 1.9 nM | Activity [5]: Active

COC(=O)[C@@]1(c2ccc(C)cc2)C[C@H]1CN1CCC(O)(c2ccccc2)CC1
Activity [6]: 103 nM | Activity [2]: 14.87 nmol | Activity [3]: 3.67 nmol | Ki [4]: 13 nM | Activity [7]: Active | Activity [5]: inactive

COC(=O)C1(c2ccc(C)cc2)CC1CN1CCC(O)(c2ccccc2)CC1 (racemic)
Ki [1]: 20.8 nM | Activity [2]: 8.05 nmol | Activity [3]: 5.51 nmol | Ki [4]: 1.8 nM | Activity [5]: inactive

CC(C)=CCN1CC[C@]2(C)c3cc(O)ccc3C[C@H]1[C@H]2C [(+)-PENTAZOCINE]
Activity [2]: 14.15 nmol | Activity [3]: 3.46 nmol | Activity [5]: Active

CC[C@H]1C[C@H]2C[C@H]3c4[nH]c5ccc(OC)cc5c4CCN(C2)[C@@H]13 [IBOGAINE]
Activity [2]: 7.95 nmol | Activity [3]: 5.82 nmol | Activity [5]: inactive
